Measurements collected from several papers.
Lines come from different studies, so protocols differ.
JAK1: Tyrosine-protein kinase JAK1 (JAK1, Homo sapiens, UniProt P23458)
JAK1 JH2: Tyrosine-protein kinase JAK1, JH2 (JAK1, Homo sapiens, UniProt P23458)
JAK1 JH1: Tyrosine-protein kinase JAK1, JH1 (JAK1, Homo sapiens, UniProt P23458)

N[C@@H]1CCN(c2nccc(-c3cnn4ncccc34)n2)C1
remaining binding (JAK1; binding; 1 µM): 100%

CN(C)CC#Cc1ccc(OCCCc2sc(N3CCc4cccc(C(=O)Nc5nc6ccccc6s5)c4C3)nc2C(=O)O)c(F)c1
remaining binding (JAK1 JH2; cell-free assay, competition with immobilised ligand; 1 µM): 100%

COc1ncc2cc3ccccc3nc2c1C#N
remaining binding (JAK1 JH1; cell-free assay, competition with immobilised ligand; 5 µM): 93%

O=C(c1ccc(Nc2nccc(-c3cc4ccccc4s3)n2)cc1)N1CCC(N2CCCC2)CC1
remaining binding (JAK1 JH1; binding, competition with immobilised ligand; 1 µM): 82%

C[C@H]1CCN(c2nccc(-c3cnn4ncccc34)n2)C1
remaining binding (JAK1; binding; 1 µM): 62%

O=C(Nc1c[nH]nc1C(=O)NC1CCNCC1)c1cc(F)cc(F)c1
remaining binding (JAK1 JH2; binding, competition with immobilised ligand; 1 µM): 82%

O=C(NCCCN1CCOCC1)c1ccc(Nc2ncc(Cl)c(-c3ccc(Cl)s3)n2)cc1
remaining binding (JAK1 JH1; binding, competition with immobilised ligand; 1 µM): 4.6%

c1cncc(-c2cccc(Nc3nccc(NC4CCCCC4)n3)c2)c1
remaining binding (JAK1 JH2; binding, competition with immobilised ligand; 10 µM): 0.2%

CC(=O)C1=C(C)N(c2cccc(C(F)(F)F)c2)C(=O)N[C@@H]1c1ccc(C#N)nc1
remaining binding (JAK1 JH1; cell-free assay, competition with immobilised ligand; 1 µM): 85.9%

COc1cnc(Nc2cccc(S(N)(=O)=O)c2)nc1N1CCN(c2ccccc2)CC1
remaining binding (JAK1 JH1; binding, competition with immobilised ligand; 1 µM): 48%

CN(C(=O)c1ccccc1)c1cc(N(C)c2ccc3c(c2)CCc2ccc(C(=O)NCCN4CCOCC4)cc2C3=O)ccc1F
remaining binding (JAK1 JH2; cell-free assay, competition with immobilised ligand; 1 µM): 88%

COc1cnc(Nc2cccc(S(N)(=O)=O)c2)nc1N1CCN(c2ccccc2)C(=O)C1
remaining binding (JAK1 JH2; binding, competition with immobilised ligand; 1 µM): 44%

CN([C@@H]1CCc2c(CC(=O)O)c3cc(S(C)(=O)=O)ccc3n2C1)S(=O)(=O)c1ccc(F)cc1
remaining binding (JAK1 JH2; cell-free assay, competition with immobilised ligand; 1 µM): 94%

O=C(c1ccc(Nc2ncc(Cl)c(-c3ccc(Cl)s3)n2)cc1)N1CCC(N2CCCC2)CC1
remaining binding (JAK1 JH2; binding, competition with immobilised ligand; 1 µM): 3.9%

Cc1cnn2ncc(-c3ccnc(N(C)C)n3)c2c1
remaining binding (JAK1; binding; 1 µM): 51%

CC1=C(C#N)[C@@H](c2ccc3[nH]nc(C)c3c2)C(C#N)=C(c2ccc(Cl)cc2)N1
remaining binding (JAK1 JH2; cell-free assay, competition with immobilised ligand; 1 µM): 38.2%

CN(C)c1nccc(-c2cnc3ncccn23)n1
remaining binding (JAK1 JH1; cell-free assay, competition with immobilised ligand; 1 µM): 94%

CCN1CCN(Cc2ccc(C(=O)Nc3ccc(C)c(Oc4ccc5c(c4)CC(=O)N5)c3)cc2C(F)(F)F)CC1
remaining binding (JAK1 JH2; binding, competition with immobilised ligand; 1 µM): 100%

CC1CCCN1c1nccc(-c2cnn3ncccc23)n1 (centres unmarked)
remaining binding (JAK1 JH1; cell-free assay, competition with immobilised ligand; 1 µM): 100%

CN1CCN(c2cnc3c(C4CCN(C(=O)c5ccc(OC(F)(F)F)cc5N)CC4)ncnc3c2)CC1
remaining binding (JAK1 JH1; cell-free assay, competition with immobilised ligand; 1 µM): 100%
